Laboratory results reported in ChEMBL document CHEMBL1140890, “Ivermectin-derived leishmanicidal compounds” (Bioorg Med Chem, 2009).

What was measured:
[1] = Selectivity index, ratio of IC50 for mouse peritoneal macrophages to IC50 for Leishmania amazonensis Josefa amastigotes
Procedure, shortened: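 Macrophage LDH-release IC50 divided by intracellular amastigote IC50.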

[2] = Cytotoxicity against mouse peritoneal macrophages assessed as LDH release after 48 hrs; assay type: cell-based, Macrophage
Procedure, shortened: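 Mouse peritoneal macrophages at 2 × 10⁶ cells/well, 48 h at 37 °C in DMEM + 5% HIFCS with compound at 0, 10, 30, 90 µM in 0.5% DMSO. LDH released into medium measured by kit. Maximum and minimum release set by 2% Triton X-100 and 0.5% DMSO; means of triplicates.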

Leishmania amazonensis [3] = assay: Antileishmanial activity against GFP-tagged Leishmania amazonensis Josefa promastigotes after 72 hrs by fluorimetric assay; assay type: functional, organism-based
Procedure, shortened: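 GFP-transfected promastigotes (kept in DMEM + 10% HIFCS at 27 °C, periodically re-isolated from infected mice) seeded at 5 × 10⁵ cells/ml in DMEM, 5% HIFCS, 0.5% DMSO. Exposed to 0, 10, 30, 90 µM for 72 h at 27 °C. Fluorescence read at […] / 538 nm emission; IC50 from means of triplicates.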

Leishmania amazonensis [4] = assay: Antileishmanial activity against GFP-tagged Leishmania amazonensis Josefa amastigotes infected in mouse peritoneal macrophages after 72 hrs by fluorimetric assay; assay type: functional, organism-based
Procedure, shortened: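 Mouse peritoneal macrophages at 2 × 10⁶ cells/well, allowed to adhere, then infected 4 h at 37 °C with 10⁷ GFP-transfected fluorescent promastigotes. Free parasites washed off; cultured a further 72 h with compound at 0, 10, 30, 90 µM in 0.5% DMSO. Fluorescence read as for promastigotes. Maximum and minimum inhibition set by uninfected and untreated infected cells; means of triplicates.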

[5] = Leishmania amazonensis, Josefa, 72 h

| Compound | Ratio IC50 [1] | IC50 ([2]; Mus musculus, Macrophage, 48 h) [µM] | IC50 (Leishmania amazonensis [3]; [5]) [µM] | IC50 (Leishmania amazonensis [4]; [5]) [µM] | IC50 ([2]; macrophage) [µM] | IC50 (Leishmania amazonensis [3]) [µM] | IC50 (Leishmania amazonensis [4]) [µM] |
| --- | --- | --- | --- | --- | --- | --- | --- |
| IVERMECTIN [listing 1 of 2 here] | 14.5 |  |  |  |  |  |  |
| CC[C@H](C)[C@H]1O[C@]2(CC[C@@H]1C)C[C@@H](O)C[C@@H](C/C=C(\C)[C@@H](O[C@H]1C[C@H](OC)[C@@H](O)[C@H](C)O1)[C@@H](C)CO)O2 [NORTHERN MONOSACCHARIDE] | 0.8 | 32.1 | 65.7 | 41.5 |  |  |  |
| C[C@@H]1[C@H](O)[C@@H](C)/C=C/C=C/C=C/C=C/C=C/C=C/C=C/[C@H](O[C@@H]2O[C@H](C)[C@@H](O)[C@H](N)[C@@H]2O)C[C@@H]2O[C@](O)(C[C@@H](O)C[C@@H](O)[C@H](O)CC[C@@H](O)C[C@@H](O)CC(=O)O[C@H]1C)C[C@H](O)[C@H]2C(=O)O [AMPHOTERICIN B] |  |  | 4.4 |  |  |  |  |
| CCOC(=O)C1=C[C@H](C)[C@@H](O)[C@H]2OC/C(=C\C=C\[C@H](C)[C@H](O[C@H]3C[C@H](OC)[C@@H](O[C@H]4C[C@H](OC)[C@@H](O)[C@H](C)O4)[C@H](C)O3)/C(C)=C/C[C@@H]3C[C@H](O)C[C@]4(CC[C@H](C)[C@@H]([C@@H](C)CC)O4)O3)[C@@]12O | 5.8 | 27.1 | 2.8 | 4.6 |  |  |  |
| CC[C@H](C)[C@H]1O[C@]2(CC[C@@H]1C)C[C@@H]1C[C@@H](C/C=C(\C)[C@@H](O)[C@@H](C)/C=C/C=C3\CO[C@@H]4[C@H](O)C(C)=C[C@@H](C(=O)O1)[C@]34O)O2 [IVM AGLYCONE] | >2.8 | > 90 | 8.3 | 32 |  |  |  |
| CC[C@H](C)[C@H]1O[C@]2(CC[C@@H]1C)C[C@@H](O)C[C@@H](C/C=C(\C)[C@@H](O[C@H]1C[C@H](OC)[C@@H](O[C@H]3C[C@H](OC)[C@@H](O)[C@H](C)O3)[C@H](C)O1)[C@@H](C)CO)O2 | 4.2 | 55 | 17.1 | 13.2 |  |  |  |
| CO[C@H]1C[C@H](O[C@H]2[C@H](C)O[C@@H](O[C@H](C(C)O)[C@@H](C)CO)C[C@@H]2OC)O[C@@H](C)[C@@H]1O (some centres undefined) | <1 | 86.2 | > 90 | > 90 |  |  |  |
| CC[C@H](C)[C@H]1O[C@]2(CC[C@@H]1C)C[C@@H](O)C[C@@H](CCO)O2 [SPIRODIOL] | >1.7 | > 90 | > 90 | 54.5 |  |  |  |
| CC[C@H](C)[C@H]1O[C@]2(CC[C@@H]1C)C[C@@H](O)C[C@@H](C/C=C(\C)[C@@H](O)[C@@H](C)CO)O2 [NORTHERN AGLYCONE] | >3 | > 90 | > 90 | 30.5 |  |  |  |
| CCOC(=O)[C@@H]1C=C(C)[C@@H](O)[C@H]2OC/C(=C\CO)[C@]21O [SOUTHERN DIOL] | >2.3 | > 90 | > 90 | 38.6 |  |  |  |
| D-glutonic acid, 2,4:2',4'-O-[oxybis-(oxidostibylidyne)]bis-, trisodium salt, nonahydrate | > 5 |  |  |  |  |  |  |
| IVERMECTIN [listing 2 of 2 here] |  |  |  |  | 72.4 | 7 | 5 |
| CCOC(=O)C1=C[C@H](C)[C@@H](O)[C@H]2OC/C(=C\CO)[C@@]12O | >6.5 | > 90 | > 90 | 13.8 |  |  |  |
| CC[C@H](C)[C@H]1O[C@]2(CC[C@@H]1C)C[C@@H]1C[C@@H](C/C=C(\C)[C@@H](O[C@H]3C[C@H](OC)[C@@H](O[C@H]4C[C@H](OC)[C@@H](O)[C@H](C)O4)[C@H](C)O3)[C@@H](C)/C=C/C=C3\CO[C@@H]4[C@H](O)[C@@H](C)C=C(C(=O)O1)[C@]34O)O2 | 18.2 | 65.5 | 13.8 | 3.6 |  |  |  |
| CCOC(=O)[C@@H]1C=C(C)[C@@H](O)[C@H]2OC/C(=C\C=C\[C@H](C)[C@H](O[C@H]3C[C@H](OC)[C@@H](O[C@H]4C[C@H](OC)[C@@H](O)[C@H](C)O4)[C@H](C)O3)/C(C)=C/C[C@@H]3C[C@H](O)C[C@]4(CC[C@H](C)[C@@H]([C@@H](C)CC)O4)O3)[C@]21O | 6.6 | 42.9 | 10.7 | 6.5 |  |  |  |
| CC[C@H](C)[C@H]1O[C@]2(CC[C@@H]1C)C[C@@H]1C[C@@H](C/C=C(\C)[C@@H](O[C@H]3C[C@H](OC)[C@@H](O)[C@H](C)O3)[C@@H](C)/C=C/C=C3\CO[C@@H]4[C@H](O)C(C)=C[C@@H](C(=O)O1)[C@]34O)O2 | >3 | > 90 | 7.7 | 29.7 |  |  |  |
